Test system: U2OS
Assay: Multiplex assay against U2OS
Format: toxicity, cell-based
Conditions: human
How it was run: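 Live cells carried four stains from seeding: Hoechst33342, BioTracker Green Microtubule Cytoskeleton Dye, MitoTracker Red and Annexin V Alexa Fluor 680. They were imaged on a CQ1 microscope at 37°C and 5% CO2 after compound addition. Using CellPathfinder machine-learning gating, cells were split into Hoechst high-intensity objects or normal cells, normal cells into healthy, pyknosed or fragmented nuclei, and pyknosed cells into mitotic or apoptotic; tubulin, mitochondrial-mass and membrane-permeability phenotypes are per cents of healthy-nucleus cells.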

[1] = 12 h, 1 µM, compound concentration 1 uM, replicate 1
[2] = 12 h, 1 µM, compound concentration 1 uM, replicate 2
[3] = 12 h, 10 µM, compound concentration 10 uM, replicate 1
[4] = 12 h, 10 µM, compound concentration 10 uM, replicate 2
[5] = 24 h, 1 µM, compound concentration 1 uM, replicate 1
[6] = 24 h, 1 µM, compound concentration 1 uM, replicate 2
[7] = 24 h, 10 µM, compound concentration 10 uM, replicate 1
[8] = 24 h, 10 µM, compound concentration 10 uM, replicate 2
[9] = 48 h, 1 µM, compound concentration 1 uM, replicate 1
[10] = 48 h, 1 µM, compound concentration 1 uM, replicate 2
[11] = 48 h, 10 µM, compound concentration 10 uM, replicate 1
[12] = 48 h, 10 µM, compound concentration 10 uM, replicate 2

SMILES: O=C1NC(=O)C(c2cnc3ccccn23)=C1c1cn2c3c(cc(F)cc13)CN(C(=O)N1CCCCC1)CC2 [LY-2090314]
- Population Apoptotic (%) [1]: 37%
- Population Fragmented Nuclei (%) [1]: 8%
- Population Healthy Nuclei (%) [1]: 74%
- Population Hoechst High Intensity Objects (%) [1]: 8%
- Population Membrane Permeable-Phenotype (%) [1]: 5%
- Population Mitochondria Different-Phenotype (%) [1]: 31%
- Population Mitotic Cells (%) [1]: 62%
- Population Normal (%) [1]: 91%
- Population Pyknosed Nuclei (%) [1]: 17%
- Population Tubulin-Different-Phenotype (%) [1]: 38%
- Total Cell Count [1]: 121
- Population Apoptotic (%) [2]: 80%
- Population Fragmented Nuclei (%) [2]: 3%
- Population Healthy Nuclei (%) [2]: 87%
- Population Hoechst High Intensity Objects (%) [2]: 12%
- Population Membrane Permeable-Phenotype (%) [2]: 6%
- Population Mitochondria Different-Phenotype (%) [2]: 16%
- Population Mitotic Cells (%) [2]: 20%
- Population Normal (%) [2]: 87%
- Population Pyknosed Nuclei (%) [2]: 9%
- Population Tubulin-Different-Phenotype (%) [2]: 22%
- Total Cell Count [2]: 85
- Population Apoptotic (%) [3]: 60%
- Population Fragmented Nuclei (%) [3]: 13%
- Population Healthy Nuclei (%) [3]: 73%
- Population Hoechst High Intensity Objects (%) [3]: 18%
- Population Membrane Permeable-Phenotype (%) [3]: 44%
- Population Mitochondria Different-Phenotype (%) [3]: 95%
- Population Mitotic Cells (%) [3]: 40%
- Population Normal (%) [3]: 81%
- Population Pyknosed Nuclei (%) [3]: 13%
- Population Tubulin-Different-Phenotype (%) [3]: 99%
- Total Cell Count [3]: 153
- Population Apoptotic (%) [4]: 100%
- Population Fragmented Nuclei (%) [4]: 9%
- Population Healthy Nuclei (%) [4]: 74%
- Population Hoechst High Intensity Objects (%) [4]: 10%
- Population Membrane Permeable-Phenotype (%) [4]: 40%
- Population Mitochondria Different-Phenotype (%) [4]: 96%
- Population Mitotic Cells (%) [4]: 0%
- Population Normal (%) [4]: 89%
- Population Pyknosed Nuclei (%) [4]: 16%
- Population Tubulin-Different-Phenotype (%) [4]: 96%
- Total Cell Count [4]: 63
- Population Apoptotic (%) [5]: 36%
- Population Fragmented Nuclei (%) [5]: 13%
- Population Healthy Nuclei (%) [5]: 64%
- Population Hoechst High Intensity Objects (%) [5]: 3%
- Population Membrane Permeable-Phenotype (%) [5]: 3%
- Population Mitochondria Different-Phenotype (%) [5]: 21%
- Population Mitotic Cells (%) [5]: 63%
- Population Normal (%) [5]: 96%
- Population Pyknosed Nuclei (%) [5]: 21%
- Population Tubulin-Different-Phenotype (%) [5]: 25%
- Total Cell Count [5]: 124
- Population Apoptotic (%) [6]: 80%
- Population Fragmented Nuclei (%) [6]: 4%
- Population Healthy Nuclei (%) [6]: 87%
- Population Hoechst High Intensity Objects (%) [6]: 13%
- Population Membrane Permeable-Phenotype (%) [6]: 7%
- Population Mitochondria Different-Phenotype (%) [6]: 22%
- Population Mitotic Cells (%) [6]: 20%
- Population Normal (%) [6]: 86%
- Population Pyknosed Nuclei (%) [6]: 8%
- Population Tubulin-Different-Phenotype (%) [6]: 18%
- Total Cell Count [6]: 82
- Population Apoptotic (%) [7]: 71%
- Population Fragmented Nuclei (%) [7]: 20%
- Population Healthy Nuclei (%) [7]: 59%
- Population Hoechst High Intensity Objects (%) [7]: 18%
- Population Membrane Permeable-Phenotype (%) [7]: 62%
- Population Mitochondria Different-Phenotype (%) [7]: 98%
- Population Mitotic Cells (%) [7]: 28%
- Population Normal (%) [7]: 81%
- Population Pyknosed Nuclei (%) [7]: 19%
- Population Tubulin-Different-Phenotype (%) [7]: 100%
- Total Cell Count [7]: 171
- Population Apoptotic (%) [8]: 81%
- Population Fragmented Nuclei (%) [8]: 11%
- Population Healthy Nuclei (%) [8]: 64%
- Population Hoechst High Intensity Objects (%) [8]: 4%
- Population Membrane Permeable-Phenotype (%) [8]: 37%
- Population Mitochondria Different-Phenotype (%) [8]: 96%
- Population Mitotic Cells (%) [8]: 18%
- Population Normal (%) [8]: 95%
- Population Pyknosed Nuclei (%) [8]: 24%
- Population Tubulin-Different-Phenotype (%) [8]: 96%
- Total Cell Count [8]: 72
- Population Apoptotic (%) [9]: 55%
- Population Fragmented Nuclei (%) [9]: 15%
- Population Healthy Nuclei (%) [9]: 63%
- Population Hoechst High Intensity Objects (%) [9]: 3%
- Population Membrane Permeable-Phenotype (%) [9]: 7%
- Population Mitochondria Different-Phenotype (%) [9]: 22%
- Population Mitotic Cells (%) [9]: 44%
- Population Normal (%) [9]: 96%
- Population Pyknosed Nuclei (%) [9]: 21%
- Population Tubulin-Different-Phenotype (%) [9]: 12%
- Total Cell Count [9]: 117
- Population Apoptotic (%) [10]: 72%
- Population Fragmented Nuclei (%) [10]: 8%
- Population Healthy Nuclei (%) [10]: 79%
- Population Hoechst High Intensity Objects (%) [10]: 7%
- Population Membrane Permeable-Phenotype (%) [10]: 11%
- Population Mitochondria Different-Phenotype (%) [10]: 17%
- Population Mitotic Cells (%) [10]: 27%
- Population Normal (%) [10]: 92%
- Population Pyknosed Nuclei (%) [10]: 12%
- Population Tubulin-Different-Phenotype (%) [10]: 19%
- Total Cell Count [10]: 82
- Population Apoptotic (%) [11]: 95%
- Population Fragmented Nuclei (%) [11]: 33%
- Population Healthy Nuclei (%) [11]: 39%
- Population Hoechst High Intensity Objects (%) [11]: 20%
- Population Membrane Permeable-Phenotype (%) [11]: 68%
- Population Mitochondria Different-Phenotype (%) [11]: 93%
- Population Mitotic Cells (%) [11]: 5%
- Population Normal (%) [11]: 79%
- Population Pyknosed Nuclei (%) [11]: 26%
- Population Tubulin-Different-Phenotype (%) [11]: 100%
- Total Cell Count [11]: 221
- Population Apoptotic (%) [12]: 83%
- Population Fragmented Nuclei (%) [12]: 12%
- Population Healthy Nuclei (%) [12]: 72%
- Population Hoechst High Intensity Objects (%) [12]: 11%
- Population Membrane Permeable-Phenotype (%) [12]: 48%
- Population Mitochondria Different-Phenotype (%) [12]: 89%
- Population Mitotic Cells (%) [12]: 16%
- Population Normal (%) [12]: 88%
- Population Pyknosed Nuclei (%) [12]: 15%
- Population Tubulin-Different-Phenotype (%) [12]: 89%
- Total Cell Count [12]: 93
